Assay results: paper PMC10527432 (Cell, 2023)
Entries after “also recorded” stand apart in the source; their conditions may differ. Like-named read-outs stand apart in the source and are kept apart here.

Columns and labels:
[1] = target: Tau fibrils (Homo sapiens, UniProt P10636); experiment: [18F]-F0502B saturation binding assay with Tau PFFs; conditions: read-out: KD, Tau fibrils, 1 μM PFFs
Outline: (§1)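 PFFs (1 μM) were incubated with [18F]-labelled test compound (5–900 nM) for 1 h at 37 °C in 30 mM Tris-HCl pH 7.4, 0.1% BSA, 0.5% sodium ascorbate. Nonspecific binding was defined with 2 μM unlabeled compound. Samples were filtered, washed twice and counted by scintillation, in duplicate. Kd and Bmax were obtained by nonlinear fit to Y = Bmax*X/(X+Kd).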

[2] = target: α-Syn fibrils (Homo sapiens, UniProt P37840); experiment: [18F]-F0502B saturation binding assay with α-Syn PFFs; conditions: read-out: KD, α-Syn fibrils, 1 μM PFFs
Outline: as §1

[3] = target: Tau fibrils in AD patients (Homo sapiens, UniProt P10636); experiment: Saturation binding assay with insoluble Tau fraction from AD brain
Tau fibrils in AD patients, sequence (P10636 623-708 limits assumed): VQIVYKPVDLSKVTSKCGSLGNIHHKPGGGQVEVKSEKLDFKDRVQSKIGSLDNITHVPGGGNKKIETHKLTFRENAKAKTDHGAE
Outline: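 Insoluble Tau was extracted from AD brain in 10 mM Tris-HCl pH 7.4, 0.8 M NaCl, 1 mM EGTA, 10% sucrose. Sequential centrifugations up to 100,000 × g were performed at 4 °C. The pellet was resuspended in 20 mM Tris-HCl pH 7.4, 100 mM NaCl and run over a Superose 6 column.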

[4] = target: Aβ fibrils in AD patients (Homo sapiens, UniProt P05067); experiment: Saturation binding assay with insoluble Aβ fraction from AD brain
Aβ fibrils in AD patients, sequence (P05067 672-711 limits assumed): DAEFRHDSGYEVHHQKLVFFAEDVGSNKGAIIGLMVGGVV
Outline: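 Insoluble Aβ was extracted from AD gray matter by homogenization in 0.32 M sucrose, mesh sieving, and centrifugation in 1 M sucrose. This was followed by collagenase/dispase (2 mg/ml) digestion for 16 h at 37 °C and a discontinuous 1.05–1.8 M sucrose gradient.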

[5] = target: Aβ1–42 fibrils (Homo sapiens, UniProt P05067); experiment: [18F]-F0502B saturation binding assay with Aβ PFFs; conditions: read-out: KD, Aβ fibrils, 1 μM PFFs
Aβ1–42 fibrils, sequence (P05067 672-713 limits assumed): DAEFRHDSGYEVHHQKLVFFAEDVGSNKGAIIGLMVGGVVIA
Outline: as §1

[6] = tested on: synthetic α-Syn aggregates and Aβ fibrils; conditions: cited from earlier work
[7] = tested on: α-Syn aggregation; conditions: cited from earlier work
[8] = tested on: Aβ plaques or NFTs; experiment: Counter-staining of mouse brain sections; conditions: Tau P301S, 5xFAD, 3xTg mice
Outline: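 Cortical slices from 14-month-old 3xTg, 6-month-old Tau P301S and 12-month-old 5xFAD mice were fixed and incubated with primary antibodies for 12 h at 4 °C. Alexa Fluor-conjugated secondary antibodies were applied for 3 h at room temperature, with DAPI (1 μg/ml) nuclear counterstain. Slices were imaged by confocal microscopy.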

[9] = target: α-Syn deposits in mouse brain sections (Homo sapiens, UniProt P37840, A53T); experiment: Staining of mouse brain sections containing α-Syn deposits; conditions: SN of AAV-α-Syn A53T-injected mice
[10] = target: aggregated α-Syn in PD/DLB patients (Homo sapiens, UniProt P37840); experiment: Saturation binding assay with insoluble α-Syn fraction from PD/DLB brain
Outline: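 Insoluble α-Syn was extracted from frozen PD and DLB brain in 50 mM Tris-HCl pH 7.4, 800 mM NaCl, 10 mM NaF, 5 mM EDTA at 100,000 × g. Pellets were re-extracted with buffer containing 1% Triton X-100, then 1% Triton X-100 plus 30% sucrose. A final 1% sarkosyl step ran overnight, followed by a 100,000 × g spin.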

[11] = target: α-Syn aggregates in macaque brain (Homo sapiens, UniProt P37840, A53T); experiment: PET imaging in non-human primate PD models; format: in vivo, rhesus macaques; conditions: macaques injected with AAV-α-Syn A53T
[12] = tested on: α-Syn aggregates in macaque brain; experiment: PET imaging in non-human primate PD models; format: in vivo, rhesus macaques; conditions: control macaques
[13] = target: LBs in human brain sections (Homo sapiens, UniProt P37840); experiment: Autoradiography with human brain slices; format: binding; conditions: PD versus AD patients; 4 nM tracer
Outline: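 Post-mortem human brain slices, stored at −20 °C, were preincubated in PBS + 0.1% BSA (pH 7.4) to reach room temperature. They were then incubated with [18F]-labelled tracer at room temperature for 30 min, rinsed in cold buffer and once in distilled water, and dried. Slices were exposed to imaging plates for 3 h before development.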

[14] = target: α-Syn deposits in PD/DLB brain homogenates (Homo sapiens, UniProt P37840); format: binding
Outline: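 Brain lysates from 4 control and 4 patient cases were normalized for aggregate levels by pS129 western blot. Homogenates (0.2 mg/ml) were incubated with [18F]-labelled test compound (5–900 nM) for 1 h at 37 °C in 50 mM Tris-HCl, 50 mM NaCl, 0.5% sodium ascorbate, pH 7.4. Samples were then filtered, washed twice and counted by scintillation.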

[15] = tested on: Aβ plaques or NFTs in AD; experiment: Counter-staining of AD patient brain sections; set-up: species or system human; conditions: AD patients
[16] = Toxicology test in mice; format: in vivo; conditions: C57BL/6 mice
[17] = target: aggregated α-Syn in PD brains (Homo sapiens, UniProt P37840); experiment: In vitro competition assay against [3H]BF-227 in postmortem PD brain tissue; format: binding; conditions: read-out: Ki against [3H]BF227; postmortem PD brain tissue homogenate
Outline: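 Postmortem PD brain homogenate (α-Syn aggregates, no other amyloid) was used at a final 100 μg tissue/mL in PBS/0.1% BSA, pH 7.0. Unlabeled test compound (0.1–1000 nM; 0.25% DMSO final) was combined with [3H]BF-227 solution (~2 nM). 100% inhibition was defined by displacement with 1 μM unlabeled compound. Each concentration was run in triplicate, giving Ki.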

[18] = tested on: Aβ or Tau aggregates; experiment: Ex vivo staining after i.v. F0502B in 5xFAD, 3xTg, Tau P301S mice; set-up: species or system mouse; conditions: 2 mg/kg i.v., 2 h
Outline: (§2)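 Eight-month-old mice received test compound at 2 mg/kg via the tail vein, and brain sections were prepared 2 h later. Sections were stained with anti-Aβ, anti-p-Tau (AT8), anti-p-α-Syn S129 and ThS, and co-localization was assessed. Cortex was examined for 5xFAD, 3xTg and Tau P301S mice. SN was examined for mice given unilateral stereotaxic AAV9-α-Syn A53T into SN at 3 months.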

[19] = target: α-Syn pathology in DLB and MSA patient brain (Homo sapiens, UniProt P37840); experiment: Staining of DLB and MSA patient brain sections; conditions: DLB and MSA patients
[20] = target: Tau PFFs (Homo sapiens, UniProt P10636); experiment: Fibril binding assay; conditions: fluorescence; 0.08 μM fibrils, 5 μM compound; regardless of 3R or 4R Tau
Tau PFFs, sequence (P10636 1-441 isoform P10636-8): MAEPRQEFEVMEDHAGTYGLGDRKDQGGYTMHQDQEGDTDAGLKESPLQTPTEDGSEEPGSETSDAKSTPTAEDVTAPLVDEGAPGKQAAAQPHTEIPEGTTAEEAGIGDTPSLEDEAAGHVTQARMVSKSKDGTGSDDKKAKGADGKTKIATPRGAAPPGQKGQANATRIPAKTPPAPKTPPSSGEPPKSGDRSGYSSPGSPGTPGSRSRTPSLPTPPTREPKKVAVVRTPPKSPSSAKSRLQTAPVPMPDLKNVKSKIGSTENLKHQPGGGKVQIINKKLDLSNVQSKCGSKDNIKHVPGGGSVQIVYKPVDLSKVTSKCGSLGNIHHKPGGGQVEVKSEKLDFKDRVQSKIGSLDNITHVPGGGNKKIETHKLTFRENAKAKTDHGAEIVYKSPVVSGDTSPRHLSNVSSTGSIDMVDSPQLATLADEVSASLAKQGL
Outline: (§3)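 In the fluorescence screen, test compound (5 μM) in 50 mM Tris-HCl, 50 mM NaCl, pH 7.4 was added to fibrils or monomers (0.08 μM) in triplicate wells. Fluorescence was read at each compound's own excitation/emission wavelengths. α-Syn fibrils were commercial, dissolved to 1 mg/ml in PBS. Tau PFFs were assembled from 3 mg/mL protein with 12.5 μM heparin for 7 days at 37 °C with shaking; mixed 3R-4R fibrils used 0N3R and 2N4R at 1.5 mg/ml each.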

[21] = tested on: α-Syn deposits in mouse brain sections; experiment: Staining of mouse brain sections containing α-Syn deposits; conditions: SNCA transgenic mice treated with rotenone
[22] = target: α-Syn aggregates (Homo sapiens, UniProt P37840, A53T); experiment: Ex vivo staining after i.v. F0502B in AAV-α-Syn A53T mice; set-up: species or system mouse; conditions: 2 mg/kg i.v., 2 h
Outline: as §2

[23] = target: α-Syn PFFs (Homo sapiens, UniProt P37840); experiment: Fibril binding assay; conditions: fluorescence, 0.08 μM fibrils, 5 μM compound
Outline: as §3

[24] = target: Aβ PFFs (Homo sapiens, UniProt P05067); experiment: Fibril binding assay; conditions: fluorescence; 0.08 μM fibrils, 5 μM compound
Aβ PFFs, sequence (P05067 672-713 limits assumed): as the sequence (P05067 672-713 limits assumed) above

[25] = tested on: α-Syn aggregates in primary neurons; experiment: Fluorescence staining of primary neurons containing α-Syn aggregates; format: cell-based, rat; conditions: AAV-α-Syn + α-Syn PFFs, fluorescence microscopy
Outline: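 Primary embryonic rat neurons were cultured at 37 °C in 5% CO2 and infected with AAV-α-Syn at DIV7. At DIV12 they received sonicated α-Syn PFFs at 100 ng/ml final, with monomer as control. Test compound was then added and binding to the intracellular aggregates was assessed by fluorescence microscopy.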

[26] = In vivo pharmacokinetics study in mice, i.v.; conditions: i.v. 5 mg/kg
Outline: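 Male ICR mice received 5 mg/kg i.v. Test compound was measured in plasma and brain homogenates at successive time points, with 3 mice per time point. Brain/plasma ratios, plasma half-life and clearance were derived; data are mean ± SD.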

Tau fibrils, sequence (P10636 1-441 isoform P10636-8): as the sequence (P10636 1-441 isoform P10636-8) above

`Cc1cc2nc(/C=C/c3ccc(O)c(Br)c3)sc2cc1N(C)CCOCCF` [[^18F]-F0502B] gave a Kd [1] of 120 nM, a Kd [2] of 11 nM and a Kd ([3]; read-out: KD, Tau fibrils in AD patients) of 151 nM. It also gave a Kd ([4]; read-out: KD, Aβ fibrils in AD patients) of 108 nM and a Kd [5] of 109 nM.

For `CN(C)c1ncc(/C=C/c2nc3ccc(OCCF)cc3o2)s1` [BF-227], the “binding to α-Syn aggregates and Aβ fibrils in vitro” value [6] is listed as “binds to both synthetic α-Syn aggregates and Aβ fibrils in vitro”.

In the case of `Oc1ccc(-c2cc(-c3cccc(Br)c3)n[nH]2)cc1O` [anle138c], the “inhibition of α-Syn aggregation” value [7] is listed as “complete the inhibition of α-Syn aggregation; also recorded: strong inhibition of α-Syn aggregation”.

For thioflavin-S [ThS, reference compound], the “staining of Aβ plaques or NFTs in mouse brain sections” value [8] was “stained all of these aggregates” and the “staining of α-Syn deposits in mouse brain sections” value [9] was “stained all of these aggregates”.

In the case of `Cc1cc2nc(/C=C/c3ccc(O)c(Br)c3)sc2cc1N(C)CCOCC[18F]` [[^18F]-F0502B], the “Bmax, aggregated α-Syn in DLB patients” value ([10]; DLB) is reported as 12.30 fmol/nmol, the “Bmax, aggregated α-Syn in PD patients” value ([10]; PD) is reported as 14.95 fmol/nmol and the “PET signal in brain” value [11] is reported as “demonstrable signals in the striatal regions”. For the same compound, the “PET signal in brain” value [12] was “devoid of radiotracer retention”, the “autoradiographic binding to human brain sections” value [13] was “selectively associated with LBs in brain sections from PD but not AD patients” and the “Bmax, Tau fibrils in AD patients” value [3] was 1.14 fmol/nmol. The “specific binding in PD/AD/healthy control tissues” value ([14]; total and nonspecific binding curves, frontal cortex) was “only specific binding with PD tissues but not AD or control tissues” and the “Bmax, Aβ fibrils in AD patients” value [4] was 2.34 fmol/nmol.

In the case of `Cc1cc2nc(/C=C/c3ccc(O)c(Br)c3)sc2cc1N(C)CCOCCF` [F0502B], the “staining of Aβ plaques or NFTs in AD brains” value [15] is reported as “but not Aβ plaques or NFTs”, the Kd ([10]; read-out: KD, aggregated α-Syn in DLB patients, DLB) is reported as 6.23 nM and the Kd ([10]; read-out: KD, aggregated α-Syn in PD patients, PD) is reported as 3.68 nM. The “effect on complete cell count or liver/renal functions” value [16] was “did not alter complete cell count or liver/renal functions”, the “staining of Aβ plaques or NFTs in mouse brain sections” value [8] was “but not Aβ plaques or NFTs; also recorded: weakly associated with Aβ aggregates” and the Ki [17] was 3.4 nM. For the same compound, the “ex vivo staining of Aβ or Tau aggregates after i.v. injection” value [18] was “not Aβ or Tau aggregates”, the “staining of α-Syn pathology in patient brain slides” value [19] was “specific association of F0502B with α-Syn aggregates” and the “binding to Tau fibrils” value [20] was “poorly bound”. The “staining of α-Syn deposits in mouse brain sections” value [9] was “specific association of F0502B with α-Syn aggregates”, the “staining of α-Syn inclusions” value [21] was “stained the α-Syn inclusions that were positive for p-S129 and 5G4” and the Kd ([14]; read-out: KD for α-Syn deposits in PD brains, PD brains) was 4.26 to 7.32 nM. The Kd ([14]; read-out: Kd, DLB brain homogenates, unfractionated human DLB brain homogenates) was 9.79 nM, the Kd ([14]; read-out: Kd, PD brain homogenates, unfractionated human PD brain homogenates) was 4.26 nM and the “ex vivo staining of α-Syn aggregates after i.v. injection” value [22] was “selectively stains α-Syn aggregates”. The “binding selectivity toward α-Syn PFFs versus Aβ and Tau PFFs” value ([23]; counter screening) was “stronger binding affinity with α-Syn PFFs than with Aβ and Tau PFFs”, the “binding activities toward α-Syn PFFs” value ([23]; ThT positive control) was “specifically bound α-Syn fibrils” and the “binding to Aβ fibrils” value [24] was “poorly bound”. The “signals in neurons with α-Syn aggregates” value [25] was “specific association of F0502B with α-Syn aggregates”, the Cl rate [26] was “approximately 33.6 L/h/kg” and the “plasma half-life t1/2” value [26] was 6.9 min. For the same compound, the “brain versus plasma (B/P) ratio” value ([26]; 1 min) was 0.106 and the “brain versus plasma (B/P) ratio” value ([26]; 1 h) was 13.37.
